The values that follow come from ChEMBL document CHEMBL1127856, “Synthesis and structure-activity studies on acidic amino acids and related diacids as NMDA receptor ligands” (J Med Chem, 1994).

The target of test [1] is T1, Glutamate receptor ionotropic, AMPA (Rattus norvegicus, UniProt P19490+P19491+P19492+P19493). In words: Tested in vitro for the concentration required to inhibit [3H]AMPA radioligand at AMPA receptor sites in rat cortical membranes. In kind it is cell membranes.
The species named for test [2] is Rattus norvegicus. The test can be described thus: Effective concentration in vitro as electropharmacological activity in the rat cortical wedge preparation. The class given is functional. The gist of the method:
(§1)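 Rat brain wedges (500 μm) containing cerebral cortex and corpus callosum, separated by a grease gap. The cortex side is perfused with Mg2+-free oxygenated Krebs buffer containing the compounds, and the callosum side with Mg2+- and Ca2+-free Krebs. DC potentials are recorded via Ag/AgCl electrodes. Agonists for antagonism: NMDA 10 μM, AMPA 5 μM, kainic acid 10 μM. Dose–response curves come from single experiments, each repeated at least twice.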

The target in test [3] is Glutamate NMDA receptor. The test can be described thus: Stimulation of [3H]-MK-801 binding to EAA receptor sites in rat cortical membranes.
Test [4] has as its target Glutamate NMDA receptor. The test can be described thus: Tested in vitro for the concentration required to inhibit [3H]CPP radioligand at EAA receptor sites in rat cortical membranes. The class given is cell membranes. The gist of the method:
(§2)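 Radioligand displacement ([3H]AMPA or [3H]CPP) in rat cortical membranes prepared by the Ransom and Stec method.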

In test [5] the target is T1, Glutamate receptor ionotropic, AMPA. In words: Tested in vitro for the concentration required to inhibit [3H]AMPA radioligand at EAA receptor sites in rat cortical membranes. In kind it is cell membranes. A digest of the protocol: as §2
Test [6] addresses Glutamate receptor ionotropic, AMPA (Rattus norvegicus) (UniProt P19491+P19492+P19493+P19490). The test can be described thus: Inhibition of [3H]AMPA radioligand at EAA receptor sites in rat cortical membranes at 100 uM concentration. The class given is cell membranes. The note with it: Membrane. The gist of the method:
as §2

For test [7], the target named is Glutamate NMDA receptor (Rattus norvegicus) (UniProt P35439+Q00959+Q00960+Q00961+Q62645+Q8VHN2+Q9R1M7). In words: Inhibition of [3H]CPP radioligand at EAA receptor sites in rat cortical membranes at 100 uM concentration. In kind it is cell membranes. The note with it: Membrane. A digest of the protocol: as §2
The species named for test [8] is Rattus norvegicus. The test can be described thus: Effective concentration in vitro as electropharmacological activity in the rat cortical wedge preparation; antagonist. In kind it is functional. The gist of the method: as §1
In test [9] the target is Glutamate receptor ionotropic, NMDA 2C (Rattus norvegicus) (UniProt Q00961). The test can be described thus: pKa was determined. In kind it is functional.
Glutamate receptor ionotropic, NMDA 2C (Rattus norvegicus), sequence (Q00961 20-1237 limits assumed): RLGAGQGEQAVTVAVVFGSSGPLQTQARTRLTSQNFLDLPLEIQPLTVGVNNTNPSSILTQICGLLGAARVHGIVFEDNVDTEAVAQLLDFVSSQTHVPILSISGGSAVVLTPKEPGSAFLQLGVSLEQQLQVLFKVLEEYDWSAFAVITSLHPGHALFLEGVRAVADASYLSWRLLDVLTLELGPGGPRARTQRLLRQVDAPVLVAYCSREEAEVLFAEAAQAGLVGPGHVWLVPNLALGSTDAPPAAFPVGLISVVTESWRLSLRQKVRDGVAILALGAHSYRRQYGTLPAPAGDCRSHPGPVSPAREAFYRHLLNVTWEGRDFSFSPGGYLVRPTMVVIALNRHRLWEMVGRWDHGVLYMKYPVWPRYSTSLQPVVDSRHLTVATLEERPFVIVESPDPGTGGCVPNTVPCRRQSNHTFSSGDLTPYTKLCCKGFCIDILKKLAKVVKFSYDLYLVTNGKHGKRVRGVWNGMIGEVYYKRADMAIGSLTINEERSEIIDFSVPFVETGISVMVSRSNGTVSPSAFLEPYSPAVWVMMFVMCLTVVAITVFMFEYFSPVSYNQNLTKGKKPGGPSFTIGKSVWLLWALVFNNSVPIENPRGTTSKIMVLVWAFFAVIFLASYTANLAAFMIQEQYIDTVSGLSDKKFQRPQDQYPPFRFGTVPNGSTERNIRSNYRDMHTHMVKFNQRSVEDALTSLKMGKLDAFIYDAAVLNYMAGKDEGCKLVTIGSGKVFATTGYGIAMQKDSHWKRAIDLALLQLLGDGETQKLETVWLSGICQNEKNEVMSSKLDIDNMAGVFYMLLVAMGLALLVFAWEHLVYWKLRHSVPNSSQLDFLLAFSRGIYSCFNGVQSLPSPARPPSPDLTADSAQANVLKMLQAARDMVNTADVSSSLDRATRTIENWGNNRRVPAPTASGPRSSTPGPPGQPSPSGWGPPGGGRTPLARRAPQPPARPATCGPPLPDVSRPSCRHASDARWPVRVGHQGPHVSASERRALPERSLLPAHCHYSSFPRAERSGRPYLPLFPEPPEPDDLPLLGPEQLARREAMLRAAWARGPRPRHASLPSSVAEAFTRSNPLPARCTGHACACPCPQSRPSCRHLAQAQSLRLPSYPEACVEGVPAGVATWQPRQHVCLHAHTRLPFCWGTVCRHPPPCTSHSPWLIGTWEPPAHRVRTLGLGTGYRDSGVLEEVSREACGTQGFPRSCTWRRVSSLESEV

As usually defined, the IC50 is the point on the concentration scale where inhibition reaches its midpoint. By EC50 is commonly meant the midpoint of the concentration-response curve. Low readings indicate greater potency, high ones weaker potency. Take `NC(Cc1c(O)noc1CBr)C(=O)O` (configuration not stated): the half-inhibitory concentration (IC50) in test [1] was found to be 30 nM. For the same compound, the figures for the 50% effective concentration (EC50) in the test listed under Rattus norvegicus [2] and on Glutamate NMDA receptor [3] were 13 µM and above 100 µM, respectively.
`CC(C)(C)c1onc(O)c1CC(N)C(=O)O` (configuration not stated) displayed an IC50 on Glutamate NMDA receptor [4] above 100 µM. In addition, the EC50 in the test listed under Rattus norvegicus [2] is 48 µM; at Glutamate NMDA receptor [3], above 100 µM.
Usually inhibition stands for how much of the control response was suppressed. Low readings indicate little suppression, high ones strong suppression. As for `CC(C)(C)c1onc(O)c1C(N)C(=O)O` (configuration not stated), the IC50 (in test [5]; at Glutamate NMDA receptor [4]) was above 100 µM throughout. For the same compound, the inhibition turned out to be 8% in test [6] and 25% in test [7]. The EC50 result was “Antagonist” in the test listed under Rattus norvegicus [8] and above 100 µM on Glutamate NMDA receptor [3].
As for `NC(Cc1c(O)noc1CO)C(=O)O` (configuration not stated), the 50% inhibitory concentration (IC50) in test [5] is 0.4 µM; at Glutamate NMDA receptor [4] it was above 100 µM. Also, the 50% effective concentration (EC50) was 110 µM in the test listed under Rattus norvegicus [2] and above 100 µM at Glutamate NMDA receptor [3].
Consider `CNC(C(=O)O)c1c(C)o[nH]c1=O` (configuration not stated), for which the values for the IC50 (in test [5]; on Glutamate NMDA receptor [4]) were above 100 µM and 18.3 µM, respectively. The EC50 was determined as 70 µM in the test filed under Rattus norvegicus [2] and 50 µM at Glutamate NMDA receptor [3].
Taken in the same sequence, the figures for `COC(C(=O)O)c1c(O)noc1C` (configuration not stated) were above 100 µM, above 100 µM, above 5000 µM and above 100 µM.
In test [5], `Cc1o[nH]c(=O)c1C(N)C(=O)O` (configuration not stated) returned a half-inhibitory concentration (IC50) above 100 µM. Besides, the figures for the EC50 in the test filed under Rattus norvegicus [2] and on Glutamate NMDA receptor [3] were 4.3 µM and 0.45 µM, respectively.
For `NC(C(=O)O)c1c(O)noc1CO` (configuration not stated), in [5], the IC50 is above 100 µM. For the same compound, the EC50 was 8 µM in the test filed under Rattus norvegicus [2] and 5 µM on Glutamate NMDA receptor [3].
Regarding `O=C(O)c1cccnc1C(=O)O` [QUINOLINIC ACID], the IC50 (in test [5]; at Glutamate NMDA receptor [4]) was above 100 µM each time. Also, the pKa in [9] is below 2. This compound also had an EC50 in the test listed under Rattus norvegicus [2] of 1500 µM.
Regarding `CSC(C(=O)O)c1c(O)noc1C` (configuration not stated), the IC50 (in test [5]; at Glutamate NMDA receptor [4]) was above 100 µM in each case. Also, the values for the EC50 in the test listed under Rattus norvegicus [2] and on Glutamate NMDA receptor [3] were above 5000 µM and above 100 µM, respectively.
Turning to `NC1(C(=O)O)CCCCc2onc(O)c21` (configuration not stated), the IC50 (in [5]; at Glutamate NMDA receptor [4]) was above 100 µM each time. Further, the 50% effective concentration (EC50) is 2500 µM in the test filed under Rattus norvegicus [2] and above 100 µM at Glutamate NMDA receptor [3].
